From ChEMBL document CHEMBL1127638, “Dibasic (amidinoaryl)propanoic acid derivatives as novel blood coagulation factor Xa inhibitors” (J Med Chem, 1994)

Assays:
[1] = In vitro evaluation for the concentration needed to double the Plasma recalcification clotting time; assay type: functional, Homo sapiens
How it was run: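 Human plasma incubated with saline or inhibitor in saline for 2 min at 37 °C. Clotting started with 20 mM CaCl2 solution. Result given as the concentration that doubles plasma clotting time (CT2).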

Coagulation factor X = Coagulation factor X (Homo sapiens, UniProt P00742); assay: In vitro evaluation for the concentration needed for inhibiting factor Xa by 50%
Prothrombin = Prothrombin (Homo sapiens, UniProt P00734); assay: In vitro evaluation for the concentration needed for inhibiting thrombin by 50%
Rattus norvegicus [2] = assay: Ex vivo anticoagulant activity was measured by calculating the Activated partial thromboplastin time at 1 hr by dose of 300 mg/kg on oral administration in male Wistar rat; assay type: functional
How it was run: (§1)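 Male Wistar rats (200-250 g), fasted overnight, given compound dissolved in water by stomach tube. Anesthetized with sodium thiopental (100 mg/kg, ip) 15 min after dosing. Jugular vein blood taken into trisodium citrate at several time points and centrifuged to platelet-poor plasma. APTT read after mixing plasma with saline and Platerin Plus activator, clotting started with 20 mM CaCl2. Reported as test/control ratio, mean ± SE, n = 4-5.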

Rattus norvegicus [3] = assay: Ex vivo anticoagulant activity was measured by calculating the Activated partial thromboplastin time at 4 hr by dose of 300 mg/kg on oral administration in male Wistar rat; assay type: functional; how it was run: as §1
Rattus norvegicus [4] = assay: Ex vivo anticoagulant activity was measured by calculating the Activated partial thromboplastin time at 2 hr by dose of 300 mg/kg on oral administration in male Wistar rat; assay type: functional; how it was run: as §1
Rattus norvegicus [5] = assay: Ex vivo anticoagulant activity was measured by calculating the Activated partial thromboplastin time at 0.5 hr by dose of 300 mg/kg on oral administration in male Wistar rat; assay type: functional; how it was run: as §1
Rattus norvegicus [6] = assay: Ex vivo anticoagulant activity was measured by calculating the Activated partial thromboplastin time (test/control) at 1 hr by dose of 100 mg/kg on oral administration in male Wistar rat; assay type: functional; how it was run: as §1
Rattus norvegicus [7] = assay: Ex vivo anticoagulant activity was measured by calculating the Activated partial thromboplastin time (test/control) at 2 hr by dose of 100 mg/kg on oral administration in male Wistar rat; assay type: functional; how it was run: as §1
Rattus norvegicus [8] = assay: Ex vivo anticoagulant activity was measured by calculating the Activated partial thromboplastin time (test/control) at 0.5 h by dose of 100 mg/kg on oral administration in male Wistar rat; assay type: functional; how it was run: as §1
Rattus norvegicus [9] = assay: Ex vivo anticoagulant activity was measured by calculating the Activated partial thromboplastin time (test/control) at 4 hr by dose of 100 mg/kg on oral administration in male Wistar rat; assay type: functional; how it was run: as §1

Coagulation factor X, sequence (P00742 41-179 limits assumed): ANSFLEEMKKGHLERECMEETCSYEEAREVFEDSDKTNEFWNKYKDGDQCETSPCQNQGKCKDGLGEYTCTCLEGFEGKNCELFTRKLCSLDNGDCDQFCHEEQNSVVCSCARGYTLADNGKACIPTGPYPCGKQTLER
Coagulation factor X, sequence (P00742 235-488 limits assumed): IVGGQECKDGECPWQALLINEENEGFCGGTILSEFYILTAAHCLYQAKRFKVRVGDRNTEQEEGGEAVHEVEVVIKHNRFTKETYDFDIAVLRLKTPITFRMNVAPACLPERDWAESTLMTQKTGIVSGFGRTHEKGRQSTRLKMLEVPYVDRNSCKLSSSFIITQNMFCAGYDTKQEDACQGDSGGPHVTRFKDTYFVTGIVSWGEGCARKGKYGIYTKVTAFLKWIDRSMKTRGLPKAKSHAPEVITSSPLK

| Compound | CT2 [1] [µM] | IC50 (Coagulation factor X) [µM] | IC50 (Prothrombin) [µM] | further results |
| --- | --- | --- | --- | --- |
| N=C(N)c1ccc2ccc(CC(C(=O)O)c3ccc(O[C@H]4CCNC4)cc3)cc2c1 (some centres not stated) | 3.2 | 0.2 | > 1600 |  |
| CCOC(=O)C(Cc1cc2ccc(C(=N)N)cc2o1)c1ccc(O[C@H]2CCNC2)cc1 (some centres not stated) | 8.3 | 1.7 | 36 |  |
| CC(=N)N1CC[C@H](Oc2ccc([C@@H](Cc3ccc4ccc(C(=N)N)cc4c3)C(=O)O)cc2)C1 | 6 |  |  |  |
| CC(=N)N1CC[C@H](Oc2ccc(CCc3cc4cc(C(=N)N)ccc4o3)cc2)C1 | 1.2 | 0.64 | 4 |  |
| CC(=N)N1CC[C@H](Oc2ccc(C(Cc3ccc4cc(C(=N)N)ccc4c3)C(=O)O)cc2)C1 (some centres not stated) | 4.4 |  |  |  |
| N=C(N)c1ccc2oc(CCc3ccc(O[C@H]4CCNC4)cc3)cc2c1 | 7.5 | 0.94 | 100 |  |
| CC(=N)N1CC[C@H](Oc2ccc(C(Cc3ccc4ccc(C(=N)N)cc4c3)C(=O)O)cc2)C1 (some centres not stated) | 1.3 |  |  |  |
| N=C(N)c1ccc2cc(CC(C(=O)O)c3ccc(O[C@H]4CCNC4)cc3)oc2c1 (some centres not stated) | 16 | 1.7 | > 1000 |  |
| CC(=N)N1CC[C@H](Oc2ccc(C(Cc3cc4ccc(C(=N)N)cc4o3)C(=O)O)cc2)C1 (some centres not stated) | 5.6 | 0.84 | > 400 |  |
| CCOC(=O)C(Cc1ccc2ccc(C(=N)N)cc2c1)c1ccc(O[C@H]2CCNC2)cc1 (some centres not stated) | 3.2 | 0.31 | > 600 |  |
| CC(=N)N1CC[C@H](Oc2ccc(C(Cc3cc4cc(C(=N)N)ccc4o3)C(=O)O)cc2)C1 (some centres not stated) | 6 | 0.5 | 15 |  |
| CCOC(=O)C(Cc1ccc2cc(C(=N)N)ccc2c1)c1ccc(O[C@H]2CCNC2)cc1 (some centres not stated) | 12.4 | 4.2 | 38 |  |
| CCOC(=O)C(Cc1ccc(O[C@H]2CCNC2)cc1)c1cc2cc(C(=N)N)ccc2o1 (some centres not stated) | 31 | 52 | 20 | Tested/Control (Rattus norvegicus [2]): 1.3; Tested/Control (Rattus norvegicus [3]): 1.05; Tested/Control (Rattus norvegicus [4]): 1.11; Tested/Control (Rattus norvegicus [5]): 0.98 |
| N=C(N)c1ccc2cc(CC(C(=O)O)c3ccc(O[C@H]4CCNC4)cc3)ccc2c1 (some centres not stated) | 22 | 4.1 | > 100 |  |
| N=C(N)c1ccc2oc(CCc3cc4cc(C(=N)N)ccc4o3)cc2c1 | 1.6 | 0.1 | 5 |  |
| N=C(N)c1ccc2oc(CC(C(=O)O)c3ccc(O[C@H]4CCNC4)cc3)cc2c1 (some centres not stated) | 14 |  | 230 | Tested/Control (Rattus norvegicus [2]): 1.4; Tested/Control (Rattus norvegicus [3]): 1.2; Tested/Control (Rattus norvegicus [4]): 1.25; Tested/Control (Rattus norvegicus [5]): 1.28 |
| N=C(N)c1ccc2oc(C(Cc3ccc(O[C@H]4CCNC4)cc3)C(=O)O)cc2c1 (some centres not stated) | 14 | 45 | 9 | Tested/Control (Rattus norvegicus [2]): 1.33; Tested/Control (Rattus norvegicus [3]): 1.16; Tested/Control (Rattus norvegicus [4]): 1.15 |
| CCOC(=O)C(Cc1cc2cc(C(=N)N)ccc2o1)c1ccc(O[C@H]2CCNC2)cc1 (some centres not stated) | 20 | 1 | 21 | Tested/Control (Rattus norvegicus [2]): 1.17; Tested/Control (Rattus norvegicus [3]): 1.21; Tested/Control (Rattus norvegicus [4]): 1.19; Tested/Control (Rattus norvegicus [5]): 1.17 |
| CC(=N)N1CC[C@H](Oc2ccc([C@H](Cc3ccc4ccc(C(=N)N)cc4c3)C(=O)O)cc2)C1 [DX-9065A] | 0.5 |  |  | Tested/Control (Rattus norvegicus [6]): 1.51; Tested/Control (Rattus norvegicus [7]): 1.48; Tested/Control (Rattus norvegicus [8]): 1.63; Tested/Control (Rattus norvegicus [9]): 1.28 |
